Measured values from ChEMBL document CHEMBL4425163, “Structure elucidation of anti-methicillin resistant Staphylococcus aureus (MRSA) flavonoids from balsam poplar buds” (Bioorg Med Chem, 2016).
Converted amounts (≈) assume the structure as drawn.

Key:
[1] = system: Staphylococcus aureus; test: Antibacterial activity against methicillin resistant Staphylococcus aureus clinical isolate 8 incubated […] by microdilution resazurin assay; assay type: functional; details: Staphylococcus aureus, isolate 8; read-out: MIC
[2] = system: Staphylococcus aureus; test: Antibacterial activity against methicillin resistant Staphylococcus aureus clinical isolate 9 incubated […] by microdilution resazurin assay; assay type: functional; details: Staphylococcus aureus, isolate 9; read-out: MIC
[3] = system: Staphylococcus aureus; test: Antibacterial activity against methicillin resistant Staphylococcus aureus clinical isolate 1 incubated […] by microdilution resazurin assay; assay type: functional; details: Staphylococcus aureus, isolate 1; read-out: MIC
[4] = system: Staphylococcus aureus; test: Antibacterial activity against methicillin resistant Staphylococcus aureus clinical isolate 7 incubated […] by microdilution resazurin assay; assay type: functional; details: Staphylococcus aureus, isolate 7; read-out: MIC
[5] = system: Staphylococcus aureus; test: Antibacterial activity against methicillin resistant Staphylococcus aureus clinical isolate 10 incubated […] by microdilution resazurin assay; assay type: functional; details: Staphylococcus aureus, isolate 10; read-out: MIC
[6] = system: Staphylococcus aureus; test: Antibacterial activity against methicillin resistant Staphylococcus aureus clinical isolate 3 incubated for 7 to 14 days by microdilution resazurin assay
[7] = system: Staphylococcus aureus; test: Antibacterial activity against methicillin resistant Staphylococcus aureus clinical isolate 5 incubated […] by microdilution resazurin assay; assay type: functional; details: Staphylococcus aureus, isolate 5; read-out: MIC
[8] = system: Staphylococcus aureus; test: Antibacterial activity against methicillin resistant Staphylococcus aureus clinical isolate 6 incubated […] by microdilution resazurin assay; assay type: functional; details: Staphylococcus aureus, isolate 6; read-out: MIC
[9] = system: Staphylococcus aureus; test: Antibacterial activity against methicillin resistant Staphylococcus aureus clinical isolate 4 incubated for 7 to 14 days by microdilution resazurin assay
[10] = system: Staphylococcus aureus; test: Antibacterial activity against Staphylococcus aureus ATCC 25923 incubated […] by microdilution resazurin assay; assay type: functional; details: Staphylococcus aureus, ATCC 25923; read-out: MIC
[11] = system: Staphylococcus aureus; test: Antibacterial activity against methicillin resistant Staphylococcus aureus clinical isolate 2 incubated […] by microdilution resazurin assay; assay type: functional; details: Staphylococcus aureus, isolate 2; read-out: MIC
[12] = Cytotoxicity against human WS1 cells by resazurin reduction assay; assay type: cell-based; details: Homo sapiens, WS1
Summary of the method: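 WS1 human fibroblast line; resazurin reduction test, slightly modified from an earlier method. Etoposide served as positive control.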

| Compound | MIC [1] [µM] | MIC [2] [µM] | MIC [3] [µM] | MIC [4] [µM] | MIC [5] [µM] | MIC [6] [µM] | MIC [7] [µM] | MIC [8] [µM] | MIC [9] [µM] | MIC [10] [µM] | MIC [11] [µM] | IC50 [12] [µM] |
| --- | --- | --- | --- | --- | --- | --- | --- | --- | --- | --- | --- | --- |
| O=C(CCc1ccc(O)cc1)c1c(O)cc(O)c2c1O[C@@H](c1ccc(O)cc1)[C@H](C/C=C/c1ccc(O)cc1)C2 | 13 (≈ 7 µg/mL) | 13 (≈ 7 µg/mL) | 25 (≈ 13.5 µg/mL) | 6 (≈ 3.23 µg/mL) | 13 (≈ 7 µg/mL) | 13 (≈ 7 µg/mL) | 13 (≈ 7 µg/mL) | 13 (≈ 7 µg/mL) | 25 (≈ 13.5 µg/mL) | 13 (≈ 7 µg/mL) | 13 (≈ 7 µg/mL) | > 10 |
| O=C(CCc1ccccc1)c1c(O)c2c(c3c1O[C@@H](c1ccc(O)cc1)[C@H](C/C=C/c1ccc(O)cc1)C3)O[C@@H](c1ccc(O)cc1)[C@H](O)C2 (racemic) | 6 (≈ 4.02 µg/mL) | 6 (≈ 4.02 µg/mL) | 6 (≈ 4.02 µg/mL) | 6 (≈ 4.02 µg/mL) | 6 (≈ 4.02 µg/mL) | 6 (≈ 4.02 µg/mL) | 6 (≈ 4.02 µg/mL) | 6 (≈ 4.02 µg/mL) | 6 (≈ 4.02 µg/mL) | 6 (≈ 4.02 µg/mL) | 6 (≈ 4.02 µg/mL) | > 10 |
